Screening data (PubChem)
The list is not random: actives were taken first. Their share in the collection is about 1.5%.
CCR6 antag = antagonists of human CCR6 receptor | P51684 | CHO-K1 CCR6 PathHunter beta-arrestin, luminescence, CCL20-stimulated | inhibition, % at 20 µM | 340,000 tested, 0.49% active | AID 493098;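 active = compounds whose inhibition of the agonist-driven luminescence signal at 20 µM reaches about 50%, limit read from the data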;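 also: cells stimulated with CCL20 at 14 nM final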
APJ antag = APJ receptor antagonism | P35414 | CHO-K1 APJ beta-arrestin complementation, luminescence | inhibition, % at 20 µM | 330,000 tested, 0.32% active | AID 2521;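 active = inhibition above about 40% at 20 µM, limit read from the data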;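 also: cells challenged with 10 nM apelin-13 agonist together with compound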
CXCR6 block = blocks human CXCR6 beta-arrestin recruitment; O00574; CHO-K1 PathHunter CXCR6 beta-arrestin, luminescence; inhibition, % at 20 µM; 360,000 tested, 0.36% active; AID 602244; in the data active = inhibition above about 34%, passing the limit was not always enough;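 also: antagonist mode with CXCL16 agonist at 10 nM final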
Target sequence (O00574 whole entry, looked up): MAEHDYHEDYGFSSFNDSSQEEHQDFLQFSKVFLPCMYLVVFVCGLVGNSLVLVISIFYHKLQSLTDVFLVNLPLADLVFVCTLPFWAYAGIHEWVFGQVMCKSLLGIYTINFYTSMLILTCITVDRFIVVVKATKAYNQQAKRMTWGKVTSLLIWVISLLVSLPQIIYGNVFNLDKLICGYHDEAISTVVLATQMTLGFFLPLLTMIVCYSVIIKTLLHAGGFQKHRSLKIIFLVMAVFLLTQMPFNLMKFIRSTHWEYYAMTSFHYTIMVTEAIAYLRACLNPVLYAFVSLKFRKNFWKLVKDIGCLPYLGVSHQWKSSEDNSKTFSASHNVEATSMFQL
EBI2 antag = blocks human EBI2 receptor beta-arrestin signaling; P32249; EBI2 beta-arrestin recruitment, luminescence, 7a,25-OHC stimulated; inhibition, % at 5 µM; 360,000 tested, 0.81% active; in the data active = inhibition above about 38%;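 also: enzyme fragment complementation signal reports receptor beta-arrestin coupling in cells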
APJ agonist = agonists of human APJ apelin receptor. P35414. CHO-K1 APJ PathHunter beta-arrestin, luminescence; 0% DMSO wells, 100% apelin. activation, % at 20 µM. 330,000 tested, 0.11% active;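 active = activation more than six SD over the plate average, tested at 20 µM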
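Incubation: overnight seeding, 90 min compound at 25 °C, 1 h detection; test system: PathHunter CHO-K1 APJ (AGTRL-1) beta-arrestin reporter cells; amount: 1000 cells/well; doses: one dose, 20 µM compound, 1% DMSO; measured by: beta-gal luminescence; measure: agonist-driven arrestin binding to APJ; benchmarks: negative DMSO alone, positive Apelin-13 at 10 nM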
Numbers stand for hits; . = inactive; / = not tested or not shown.

SMILES | CCR6 antag | APJ antag | CXCR6 block | EBI2 antag | APJ agonist
Cc1ccc2ccccc2c1C(O)c1ncc(-c2ccc(F)cc2)[nH]1 (stereo not given) | / | / | . | . | /
CC(=O)Nc1ccc(C=NNc2ccc([N+](=O)[O-])cc2S(=O)(=O)Nc2ccccc2C(=O)O)cc1 | . | . | . | . | .
CCC(C(=O)OCC(=O)Nc1cc(Cl)ccc1Cl)c1ccccc1 (stereo not given) | . | 42 | . | . | .
CCOC(=O)N=Nc1c2ccccc2c2nc3no[nH]c3nc12 | . | . | 35.5 | . | .
O=C1C=CC(=O)N1c1ccccc1N1C(=O)C=CC1=O | 108 | / | 72 | . | /
Cc1ccc(OCCSc2nc3ccccc3n2CCC(=O)O)c(C(C)C)c1 | / | / | . | . | /
O=c1cc(-c2c(F)c(F)c(F)c(F)c2F)oc2c(F)c(F)c(F)c(F)c12 | / | 52 | / | / | .
Cc1ccc(C(=O)/C=C/C(=O)c2ccc(C)cc2)cc1 | 100 | . | 92 | . | .
O=C1/C(=C\c2cccc([N+](=O)[O-])c2O)SC(=S)N1Cc1ccccc1 | 64 | / | 46 | . | /
CCC(/C=C1\Sc2ccc(OC)cc2N1CCO)=C\c1sc2ccc(OC)cc2[n+]1CCO | 68 | . | . | . | .
CCCN1C(=O)/C(=C2\SC(=S)N(c3c(C)n(C)n(-c4ccccc4)c3=O)C2=O)c2ccccc21 | 51 | . | / | / | .
Cc1cc(-c2ccc(N=Nc3c(S(=O)(=O)O)cc4cc(S(=O)(=O)O)cc(N)c4c3O)c(C)c2)ccc1N=Nc1c(S(=O)(=O)O)cc2cc(S(=O)(=O)O)cc(N)c2c1O | / | 78 | / | / | .
COc1ccnc(Oc2ccc(Cl)cc2)c1C#N | . | . | . | . | .
COc1ccccc1C(=O)NCCCCNC(=O)c1ccccc1OC | . | . | . | . | .
Cc1oc(-c2ccc(Cl)cc2)nc1CS(=O)CC(=O)NCCCN1CC(C)CC(C)C1 (stereo not given) | . | . | . | . | .
C[N+](C)(CC#Cc1ccccc1)CC(=O)c1ccc(Cl)cc1 | . | 42 | . | . | .
CCN(CC)C(=O)c1ccc(-c2ccccc2)cc1 | . | . | . | . | .
CCOc1ccc(-c2cc(C(=O)NC3CCCCC3)[nH]n2)c(C)c1 | / | / | . | . | /
COc1cc(/C=C/c2ccc3cccc(O)c3n2)ccc1O | 66.8 | . | 42.8 | . | .
O=C1C(Br)=C(c2ccccc2)C(c2ccccc2)=C1c1ccccc1 | 68 | / | . | 49 | /
COc1cnc(-c2cccc(C(F)(F)F)c2)c(NC(=O)c2cc3ccccc3s2)n1 | / | / | . | . | /
CC(=O)OC1COC(OC(C)=O)CO1 (stereo not given) | . | / | . | . | /
C(=N\Nc1nc(-c2ccccc2)cs1)/c1ccco1 | . | . | . | . | 10
O=CC(=O)c1ccccc1 | 76 | . | . | . | .
CCC(=O)/C=C1/Sc2ccc(OC)cc2N1CCO | . | . | . | . | .
SMILES | CCR6 antag | APJ antag | CXCR6 block | EBI2 antag | APJ agonist
CC1(C(=O)Nc2ccc(Cl)c(Cl)c2)CCN1Cc1ccccc1OC(F)F (stereo not given) | / | / | . | . | /
Cc1cc(OCC(=O)N2CCCC2)ccc1Cl | . | . | . | . | .
CCOc1ccc(NC(=O)CN(C)S(=O)(=O)c2cccs2)cc1 | . | . | 49 | . | .
O=C(CS(=O)(=O)Cc1ccccc1)NCc1ccc2c(c1)OCO2 | 52 | . | . | . | .
Cc1cccc(COc2ccc(/C=N/NC(=O)c3nnn(-c4nonc4N)c3C)cc2)c1 | . | . | . | . | .
CCC(C)C1=CC(=Nc2c(C)n(C)n(-c3ccccc3)c2=O)C=C(C(C)CC)C1=O (stereo not given) | 51 | . | . | . | .
CCOC(=O)[C@]12CCC=C1N(Cc1ccccc1)C(=O)[C@H](CC(=O)NCCCN1CCCC1=O)C2 | / | / | . | . | /
CCC(=O)N1CCN(c2ccc(NC(=O)COc3ccccc3Cl)cc2)CC1 | . | . | . | . | .
O=C(c1ccccc1)c1cc(Cl)ccc1N1C(=O)C=CC1=O | 106 | / | 61 | . | /
COc1ccc(OCC(O)Cn2c(=N)n(Cc3ccccc3)c3ccccc32)cc1 (stereo not given) | . | . | . | . | .
CC(=O)Nc1nc(C)c(-c2csc(Nc3cccc([N+](=O)[O-])c3)n2)s1 | . | . | . | . | .
COc1ccc(NS(=O)(=O)c2cc([N+](=O)[O-])ccc2N/N=C/c2c(C)[nH]c3ccccc23)cc1 | 58 | / | . | . | /
CN1CCN(C(=O)c2ccc(CSc3ccc(Cl)cc3)cc2)CC1 | . | . | . | . | .
O=C(O)[C@@H]1CSC2c3ccccc3C(=O)N21 (stereo not given in full) | . | . | . | . | .
